T cell modulator: T cell immune modulators affecting CD8 T cell-vesicle binding. 2C CD8+ T cell-vesicle binding, flow cytometry; hits give low values. response (vesicle binding), % at 7 µM. 330,000 compounds, 0.068% hits. AID 2052;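 active = response, share of CD8 T cells binding vesicles, and their 90th percentile fluorescence all below set limits, cut at about 80% in these data, passing the limit was not always enough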;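 also: values below 100% mean blocked vesicle binding to the CD8+ T cells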
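System: murine 2C transgenic CD8+ T lymphocytes; also added: QL9-loaded Drosophila micro-vesicles; times: binding 1.5 h at 37 °C; measured by: flow cytometry, PE anti-B7-1 (FL2) versus Alexa647 anti-CD8 (FL8), PFA-fixed; control set: Peptide-free naked vesicles (low) and QL9 vesicles with 0.7% DMSO vehicle (high)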
HKDC1 inhibitor: blocks human hexokinase HKDC1 activity; 340,000 compounds, 0.16% hits; inhibition, % at 20 µM; recombinant HKDC1, G6PDH/diaphorase resazurin coupled fluorescence; AID 493160; Q2TB90;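 active = inhibition above about 35% when tested at 20 µM, limit read from the data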;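 also: plate controls were DMSO wells with enzyme for no effect and DMSO wells lacking enzyme for full effect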
Target sequence (Q2TB90 whole entry, looked up): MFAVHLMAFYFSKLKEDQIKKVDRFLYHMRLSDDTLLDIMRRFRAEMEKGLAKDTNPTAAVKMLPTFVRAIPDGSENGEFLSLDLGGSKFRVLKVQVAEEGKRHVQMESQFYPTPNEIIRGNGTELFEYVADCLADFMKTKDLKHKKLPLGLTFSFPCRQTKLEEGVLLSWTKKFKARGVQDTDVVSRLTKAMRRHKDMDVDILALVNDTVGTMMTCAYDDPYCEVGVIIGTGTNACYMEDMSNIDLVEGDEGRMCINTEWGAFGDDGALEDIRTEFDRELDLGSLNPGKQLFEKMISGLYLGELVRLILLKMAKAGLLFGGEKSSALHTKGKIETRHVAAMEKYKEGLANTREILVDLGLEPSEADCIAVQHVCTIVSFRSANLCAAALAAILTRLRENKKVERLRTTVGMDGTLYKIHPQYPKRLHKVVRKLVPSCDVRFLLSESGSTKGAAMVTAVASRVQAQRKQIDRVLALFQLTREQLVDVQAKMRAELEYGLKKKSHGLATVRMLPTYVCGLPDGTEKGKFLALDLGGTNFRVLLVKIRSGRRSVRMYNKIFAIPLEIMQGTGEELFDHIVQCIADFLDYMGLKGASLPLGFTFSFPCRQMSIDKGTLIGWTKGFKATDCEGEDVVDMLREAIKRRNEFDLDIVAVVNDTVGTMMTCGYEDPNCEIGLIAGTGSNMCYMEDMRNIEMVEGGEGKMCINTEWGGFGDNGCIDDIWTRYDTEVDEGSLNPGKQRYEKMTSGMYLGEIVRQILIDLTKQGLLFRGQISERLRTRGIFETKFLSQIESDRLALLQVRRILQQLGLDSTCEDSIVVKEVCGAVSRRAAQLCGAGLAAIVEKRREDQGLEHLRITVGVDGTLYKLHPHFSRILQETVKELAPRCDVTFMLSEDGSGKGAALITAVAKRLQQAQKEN
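Test system: recombinant HKDC1 (HK5) hexokinase enzyme, produced in-house; Amount: enzyme 5 µg/mL final; Buffer or medium: Tris pH 8.0 buffer with MgCl2, Tween-20, BSA, BME; Reagent: glucose and ATP substrates; Doses: 20 µM test compound, 1% DMSO; Incubation: 90 min reaction incubation at room temperature, dark; Detection: resorufin fluorescence at 613 nm.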
PfG6PD inh: PfG6PD (Plasmodium falciparum) enzyme inhibition | PfGluPho enzyme, NADPH resazurin-diaphorase fluorescence | inhibition, % at 20 µM | 350,000 compounds, 0.78% hits | AID 504690;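 active = inhibition reaching at least a set limit at 20 µM in the primary screen, cut at about 59% in these data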;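 also: 0% = DMSO wells with substrate and 100% = DMSO wells lacking glucose-6-phosphate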
ATG4B inhibitor: ATG4B (human) cysteine protease inhibition. Q9Y4P1. ATG4B cleavage of LC3-PLA2, NBD-HPC fluorescence, 1 h. inhibition, % at 8.33 µM. 340,000 compounds, 0.51% hits. AID 504462; in the data active = inhibition above about 40%
PKA-R2B act: activates the human PKA-R2B holoenzyme complex; AID 504700; PKA-R2B holoenzyme dissociation, Cy5-IP20 fluorescence polarization; R2B truncated from residue 108, S112A mutant; 0% DMSO only, 100% 113 µM cGMP; activation, % at 11.4 µM; 340,000 compounds, 0.079% hits;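 active = activation above a cutoff set at the mean over all compounds plus 3 SD, cut at about 18% in these data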;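 also: higher means more holoenzyme dissociation and a rise in polarization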
PKA-R1A activ: activators of PKA-R1A complex | P00514+P68181 | PKA-R1A dissociation, Cy5-IP20 fluorescence polarization; scaled: DMSO 0%, 113 µM cGMP 100% | activation, % at 11.4 µM | 340,000 compounds, 0.083% hits;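 active = percent activation above the mean of all tested compounds plus 3 SD, cut at about 19% in these data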;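 also: higher means more PKAc released from R1A so a rise in polarization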
* marks the source's active call; other numbers are inactive results; i = inactive; nt = not tested or not shown. In the library only some 1.6% were active in any assay of this set; here they are far more common.

SMILES | T cell modulator | HKDC1 inhibitor | PfG6PD inh | ATG4B inhibitor | PKA-R2B act | PKA-R1A activ
Cc1cc(C)c(S(=O)(=O)/N=C2/C=C(Sc3ncn[nH]3)C(=O)c3ccccc32)cc1C | 530.7 | 63.7* | 109.3* | -18.1 | 6.8 | 4.3
O=C(Nc1ccc(N2CCOCC2)c(Cl)c1)c1cc2ccccc2o1 | 173.3 | 2.5 | 125.6* | 2.1 | -1.9 | -9.2
O=C(Cc1n[nH]c(=O)c2ccccc12)Nc1cc(C(F)(F)F)ccc1-n1cncn1 | nt | -3.2 | 11.5 | -9.6 | -19.7 | -21.0
CC(=O)NC1=C(N(C)C2CCS(=O)(=O)C2)C(=O)c2ccccc2C1=O (stereo not drawn) | 254.1 | 39.4* | 97.3* | 1.5 | 3.9 | 6.5
COC(=O)c1cccc(-n2sc3ccccc3c2=O)c1 | 510.3 | 2.0 | 116.7* | -8.7 | -14.1 | -12.7
O=C(NC1CCCN(CCc2ccccc2)C1)C1CCCC1 (stereo not drawn) | 194.3 | -7.2 | -4.7 | 0.6 | 4.2 | -2.3
Cc1onc(-c2ccccc2)c1C(=O)NNC(=O)c1ccccc1 | 585.9 | 2.9 | -12.1 | 3.4 | -4.3 | 3.1
O=C(C#Cc1ccccc1)c1cccc([N+](=O)[O-])c1 | 165.1 | 37.0* | 42.7 | 3.4 | 2.4 | 4.0
COC(=O)[C@]1(Cc2ccccc2)N[C@H](c2ccc(-c3cc(C(C)=O)cs3)cc2)[C@@H]2C(=O)N(C)C(=O)[C@@H]21 | 185.4 | -1.5 | -12.8 | -7.9 | -0.3 | -3.0
CC1C(=O)N(Cc2cn(CCC3OCCO3)nn2)CCS(=O)(=O)N1Cc1ccc(-c2ccc(Cl)cc2)cc1 (stereo not drawn) | nt | nt | 17.4 | nt | 6.6 | -10.5
CC(C)CN(C(=O)COC(=O)c1ccccc1SCC(=O)N1CCCC1)C1CCS(=O)(=O)C1 (stereo not drawn) | nt | -3.9 | -4.7 | -7.4 | -2.7 | -1.2
CC(C)n1c(=O)[nH][nH]c1=S | 946.6 | -1.8 | 74.7* | -2.2 | nt | nt
O=[N+]([O-])c1cccnc1SCc1ccccc1 | 188.5 | 0.5 | 1.5 | 15.0 | -1.6 | -7.8
O=C(Nc1ccc(N2CCCC2)cc1)C(Cl)c1ccccc1 (stereo not drawn) | 180.1 | 7.9 | 87.6* | 1.1 | -24.8 | -24.8
O=[N+]([O-])c1ccccc1C(O)Cc1ccccn1 (stereo not drawn) | nt | -8.3 | 7.1 | -6.8 | -12.1 | -5.0
COc1ccccc1CNS(=O)(=O)c1c(C)cc(C)cc1C | nt | nt | 30.7 | nt | -9.6 | -1.4
CCc1cc(Cn2nc(-c3ccccc3)cc2C(=O)NCc2cccc(Br)c2)on1 | 238.2 | 0.9 | 11.3 | 9.2 | -0.6 | 3.4
CCOc1cc(N2CCOCC2)c(OCC)cc1NC(=O)Cc1cccc2ccccc12 | 572.6 | 3.6 | 89.1* | -4.3 | -4.3 | -3.5
O=C(NC1CCCCC1)C(c1ccncc1)N(C(=O)c1csnn1)c1cccc(F)c1 (stereo not drawn) | 130.8 | 3.2 | -7.1 | 3.2 | -7.5 | 10.3
COc1ccc(Cl)cc1NC(=S)NC(=O)c1ccco1 | 403.7 | -6.7 | 1.2 | -0.8 | -4.4 | -7.8
CCC1=Nc2cc(C(=O)NCc3ccco3)ccc2Sc2ccc(C)cc21 | 324.9 | 17.1 | 18.0 | 51.2* | -3.0 | -8.7
CC1CCCCN1C(=O)c1cc2ccccc2cc1O (stereo not drawn) | 261.6 | -3.5 | -2.7 | 1.6 | 1.4 | 2.2
Oc1cccc(/C=N/N(Cc2ccccc2)c2ccccc2)c1 | 198.5 | 4.5 | 3.2 | 27.2 | -9.2 | -11.6
C[C@H](NC(=O)c1ccccc1)C(=O)OCC(=O)Nc1sccc1C(N)=O | 321.4 | -2.2 | 7.2 | -56.5 | -22.1 | 2.4
CC(C)C(=O)N1CCC2(CC1)Oc1ccc(Cl)cc1C(=O)C21CC(c2cccnc2)=NO1 (stereo not drawn) | 0.0* | -2.6 | -7.5 | -1.8 | 0.0 | -13.9
SMILES | T cell modulator | HKDC1 inhibitor | PfG6PD inh | ATG4B inhibitor | PKA-R2B act | PKA-R1A activ
COC(=O)c1ccc2c(=O)[nH]c(CSc3nc(-c4ccc(F)cc4)cs3)nc2c1 | 77.7* | -10.4 | -4.3 | -2.6 | -2.1 | -16.6
COc1ccc(-c2cn3c(C)c(C(=O)Nc4cccc(NC(C)=O)c4)sc3n2)cc1 | 372.5 | 0.3 | 33.1 | -24.9 | 12.2 | -8.9
O=[N+]([O-])c1ccc2c(c1)N([O-])C1(CCCCC1)[N+]2=O | nt | 22.8 | 59.5* | -2.6 | nt | nt
COc1cc(CNCCc2ccc(S(N)(=O)=O)cc2)ccc1OCC(=O)N1CCCCC1 | 79.1* | 5.6 | -6.2 | -5.8 | 2.0 | 2.5
Cc1ccc(S(=O)(=O)NNc2ccccc2)c(C)c1 | 296.3 | -11.9 | 83.2* | -12.6 | -12.2 | -6.1
O=c1c2ccccc2sn1-c1ccc(F)cc1 | 709.8 | 3.5 | 112.8* | 2.3 | -7.7 | -14.0
COc1ccc(C2COC(=O)C2=N)c(NC(=O)c2ccc(Cl)cc2)c1 (stereo not drawn) | 0.0* | 13.9 | 3.4 | -4.7 | 11.5 | -5.4
O=C(O)C1CCC(Cn2c(SCc3cc(=O)n4cc(Cl)ccc4n3)nc3ccsc3c2=O)CC1 (stereo not drawn) | 24.9* | 0.3 | 14.3 | -4.8 | -6.1 | -8.9
O=C(Cn1cnc2ccccc2c1=O)Nc1ccc(S(=O)(=O)N2CCCC2)cc1 | 249.7 | -6.7 | -3.5 | -2.1 | -9.1 | -6.0
C=CCNC(=O)c1ccc(-c2nc(-c3ccccc3)cs2)cc1 | 223.0 | -2.1 | 12.3 | 3.5 | 3.9 | -6.9
COc1ccc(C2CC(=O)N3CN(c4ccc(C)c(Cl)c4)CSC3=C2C#N)cc1 (stereo not drawn) | 618.8 | 17.6 | 70.5* | -0.4 | -7.8 | -18.5
O=C1N/C(=N\N=C\c2cccs2)SC1Cc1cccc(Cl)c1 (stereo not drawn) | 444.7 | 4.2 | -27.5 | 10.6 | -6.8 | -1.9
Oc1ccc(N=Nc2cccc(C(F)(F)F)c2)cc1C=Nc1ccc(N2CCOCC2)cc1 | 0.0* | -2.3 | 5.3 | 18.5 | -1.6 | -7.5
CCOC(=O)c1ccc(S(=O)(=O)N2CCN(CC(O)COc3ccc(C#N)cc3)CC2)cc1 (stereo not drawn) | 173.7 | 2.6 | -12.2 | -7.8 | -1.1 | 0.8
O=C(CSc1nc2c(c(=O)n1-c1ccc(Br)cc1)SCC2)Nc1nccs1 | 452.7 | -3.1 | 7.9 | 57.2* | -8.5 | 1.2
COc1cccc(C(=O)NCc2ccco2)c1OC | 326.7 | 2.3 | -7.4 | 3.1 | 2.0 | -1.4
CS(=O)(=O)N1CCN(c2ccc(NC(=O)C(c3ccccc3)c3ccccc3)cc2)CC1 | 414.7 | -3.2 | 13.7 | -0.4 | -3.1 | 8.1
C[C@@H]1COC(=O)[C@H](Cc2ccc(F)cc2)CC/C=C\C[C@@H](CC(=O)NCCO)C(=O)N1 | 59.6* | 5.9 | 7.2 | -2.2 | 6.5 | -9.0
O=C(c1ccc(N2C(=O)C3CC=C(Cl)CC3C2=O)cc1)N1CCCCC1 (stereo not drawn) | 0.0* | -6.6 | -14.2 | -5.7 | -0.2 | 0.7

Assay outcomes deposited in PubChem by several laboratories.
